Screens as filed in PubChem.
Only some compounds are listed: those with a hit (about 2% of all), similar ones and a draw of the others.
ARFGAP1 inhibitor – inhibitors of rat ARFGAP1 GAP activity, primary screen, biochemical, fluorescence polarization, GDP tracer; ADP-ribosylation factor GTPase-activating protein 1 (Rattus norvegicus), Q62848; inhibition, % at 16.5 µM; 0.26% of 360,000 active; Arfgap1-stimulated ARF1 GTP hydrolysis, GDP FP detection;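 active = inhibition above a per-plate limit, mean inhibition of low control wells plus 3 SD, cut at about 25% in these data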;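 also: 0% = DMSO wells with enzyme and 100% = wells lacking Arfgap1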
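System: truncated rat Arfgap1 GAP domain / Benchmarks: high control wells lacking Arfgap1, low control full reaction with DMSO / Times: compound-enzyme preincubation 20 min, reaction 120 min, detection 60 min, 25 °C / Repeats: one replicate per compound / Also added: human ARF1(Δ1-17)-GTP substrate / Measured by: Tracer-displacement fluorescence polarization with EDTA stop, 620/688 nm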
TCR-CD3 inh – inhibitors of human TCR-CD3 interaction, primary screen, biochemical, fluorescence, TAMRA-labeled TCR probe. inhibition, % at 9.4 µM. 0.37% of 360,000 active; in the data active = inhibition above about 19%;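 also: recombinant mutant TCR 2C K166C tagged with TAMRA read by polarization; 0% = receptor in buffer alone and 100% = receptor with positive control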
LEDGF integ inh – blockers of LEDGF/p75-dependent integrase strand transfer – biochemical, TR-FRET, high throughput, primary screen | HIV-1 integrase (with human LEDGF/p75) | TR-FRET IN-LEDGF/p75 DNA integration, Eu/Cy5 | inhibition, % at 3.7 µM | 0.64% of 370,000 active;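 active = inhibition above the screen-wide mean plus 3 SD, cut at about 13% in these data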;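 also: signal is the Cy5 over europium emission ratio at 671 and 618 nm; 0% = plate median of compound wells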
ASAP1 GAP inh – inhibitors of human ASAP1 ArfGAP activity, primary screen, biochemical, fluorescence polarization; Arf-GAP with SH3 domain, ANK repeat and PH domain-containing protein 1 (Homo sapiens), …; inhibition, % at 16.5 µM; 0.19% of 360,000 active; ASAP1-stimulated ARF1 GTP hydrolysis, GDP FP detection; in the data active = inhibition above about 25%;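 also: 0% = vehicle with enzyme and substrate and 100% = no enzyme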
UHRF1 binding – UHRF1 methylated DNA binding inhibitors, primary screen, counter-screen for MBD2 inhibitor project, biochemical, TR-FRET, human UHRF1, single concentration | UHRF1 binding to methylated oligo | inhibition, % at 4.4 µM | 0.75% of 370,000 active; in the data active = inhibition above about 21%;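 also: UHRF1 SRA domain binding a hemimethylated CpG hairpin DNA probe; 0% = median of test compound wells and 100% = reference inhibitor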
Target sequence (Q96T88 whole entry, looked up, the tested form may be a part): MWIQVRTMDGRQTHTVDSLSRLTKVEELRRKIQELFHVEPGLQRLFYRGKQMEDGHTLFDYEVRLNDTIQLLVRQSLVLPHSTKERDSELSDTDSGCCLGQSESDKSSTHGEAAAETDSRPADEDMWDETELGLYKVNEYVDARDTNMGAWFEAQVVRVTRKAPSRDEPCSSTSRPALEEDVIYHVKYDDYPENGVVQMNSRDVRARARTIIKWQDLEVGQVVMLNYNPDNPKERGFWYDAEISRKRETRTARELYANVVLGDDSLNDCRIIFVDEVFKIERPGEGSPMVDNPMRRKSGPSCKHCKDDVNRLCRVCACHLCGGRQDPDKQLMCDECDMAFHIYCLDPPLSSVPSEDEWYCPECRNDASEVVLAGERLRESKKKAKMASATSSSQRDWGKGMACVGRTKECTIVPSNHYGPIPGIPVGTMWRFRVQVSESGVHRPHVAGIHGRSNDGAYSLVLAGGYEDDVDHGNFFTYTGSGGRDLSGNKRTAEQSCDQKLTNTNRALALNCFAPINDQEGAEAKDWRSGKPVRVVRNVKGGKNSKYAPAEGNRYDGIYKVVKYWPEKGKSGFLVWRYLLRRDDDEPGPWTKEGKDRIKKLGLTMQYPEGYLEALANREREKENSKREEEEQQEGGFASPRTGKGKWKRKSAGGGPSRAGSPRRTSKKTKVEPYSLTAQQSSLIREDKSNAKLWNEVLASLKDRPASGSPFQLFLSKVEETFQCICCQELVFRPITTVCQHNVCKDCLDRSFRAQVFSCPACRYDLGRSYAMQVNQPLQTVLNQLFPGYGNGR
MBD2 DNA inh – inhibitors of MBD2 binding to methylated DNA, primary screen, biochemical, TR-FRET, DNA-binding domain, human; Methyl-CpG-binding domain protein 2 (Homo sapiens), Q9UBB5; MBD2 binding to methylated oligonucleotide; inhibition, % at 4.4 µM; 0.31% of 370,000 active; AID 686964, 2013; in the data active = inhibition above about 13%
IN multimer act – HIV-1 IN multimer formation enhancers, counter-screen for LEDGF/p75 integration inhibitor project, biochemical, TR-FRET; activation, % at 7.7 µM; TR-FRET HIV-1 integrase multimerization; shares compounds with LEDGF integ inh; AID 1053131, 2014; 17% of 2,000 active; in the data active = activation above about 8.9%
TR-FRET interf – TR-FRET optical interference artefacts, confirmation, artefact control for LEDGF/p75-dependent integration inhibitor project, biochemical, HIV-1 IN multimerization. shares compounds with LEDGF integ inh. TR-FRET optical interference counterscreen. inhibition, % at 7.7 µM. 2,000 tested, under 10 active. AID 1053135, 2014;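 active = inhibition above the mean over all tested compounds plus 3 SD, which no compound reached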;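 also: 0% = integrase with antibodies and DMSO and 100% = antibodies without integrase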
LEDGF integ conf – inhibitors of HIV-1 IN-LEDGF/p75 DNA integration, confirmation, biochemical, TR-FRET | AID 1053136, 2014 | 36% of 2,000 active | TR-FRET LEDGF/p75-dependent HIV-1 integration | shares compounds with LEDGF integ inh | inhibition, % at 3.7 µM; in the data active = inhibition above about 14%
* = called active by the depositor; / = not tested or not shown.

SMILES	ARFGAP1 inhibitor	TCR-CD3 inh	LEDGF integ inh	ASAP1 GAP inh	UHRF1 binding	MBD2 DNA inh	IN multimer act	TR-FRET interf	LEDGF integ conf
C=C(C)C(O)Cc1c(OC)ccc(C(=O)/C=C/c2ccc(O)cc2)c1O (stereo not given)	15	-3	-2	6	-3	-1	/	/	/
CC(=O)Nc1ncc2c(n1)CC(c1ccco1)CC2=O (stereo not given)	7	5	-3	-13	-2	-3	/	/	/
CC(=O)Nc1ccc(S(=O)(=O)NCC(=O)NCCc2ccc(S(N)(=O)=O)cc2)cc1	0	-3	-2	3	-2	0	/	/	/
COc1ccc(-c2c(-c3cc(OC)cc(OC)c3)n(C)c3ccc(-c4ccc(OC)nc4)cc23)cc1	9	1	19*	5	1	3	1	-5	-5
O=C1C=C(c2cccs2)C[C@H](c2ccccc2)[C@H]1n1nnc([N+](=O)[O-])n1	5	3	14*	-1	-4	-5	2	-8	18*
O=C(CSc1ccccc1)N1CCCC(N2CCN(c3ccccc3)CC2)C1 (stereo not given)	-18	3	5	4	0	3	/	/	/
Cc1nc(Cl)c(C(=O)NCc2ccccc2)c(C)c1[N+](=O)[O-]	-5	2	20*	-8	-1	1	0	1	0
CCCC[C@H]1C2CC(OC(=O)Nc3ccc(C)cc3)C(C2)[C@H]2CCCCN21 (stereo not given in full)	/	/	3	/	0	-3	/	/	/
O=C1/C(=C\c2ccco2)NC(=S)N1c1ccccc1	-12	2	16*	-6	4	-4	0	-1	17*
C[C@H]1CN([C@@H](C)CO)C(=O)CCCn2nncc2CO[C@@H]1CN(C)S(=O)(=O)c1ccc(Oc2ccccc2)nc1	3	-2	26*	4	-1	2	0	2	-13
O=C1c2ccccc2C(=O)N1/N=C/c1ccc(O)c(O)c1	9	18	30*	1	1	-1	23*	-81	59*
COc1ccc(NC(=O)N2CCC(N(C)CCC(C)C)CC2)cc1OC	/	/	4	/	-3	-3	/	/	/
CCCCC(=O)Nc1ccc2c(c1)nc(CCN1CCN(C)CC1)n2C	-2	-3	82*	10	1	-8	2	-9	3
CC(C(=O)Nc1cccc([N+](=O)[O-])c1)n1nnc2ccccc21 (stereo not given)	-5	5	82*	-3	-4	1	-2	6	-12
O=C(CCSCc1cccc(Cl)c1)NCCC1=CCCCC1	-3	2	0	-10	-1	-6	/	/	/
CCOC(=O)c1cc2c(nc1NC(=S)Nc1ccccc1)CC(C)(C)OC2	-7	3	18*	-9	1	0	2	-8	3
Cc1cc(N2CCN(C)CC2)nc2ccc(NC(=O)CCC(=O)NCCC3=CCCCC3)cc12	6	2	0	17	1	1	/	/	/
O=S(=O)(Nc1ccc(O)c2ccccc12)c1ccc(F)cc1	-3	1	27*	-13	-1	-5	5	-24	8
COc1ccc2c(c1)Cc1sc(NC(=O)c3ccco3)nc1-2	7	-2	38*	17	-5	-6	6	-20	3
O=C1/C(=C/c2ccco2)SC(=S)N1C1CCS(=O)(=O)C1 (stereo not given)	-9	1	48*	0	32*	10	1	-4	27*
COc1cc2c(C#N)c(N3CCCCC3)nc(N)c2c(N)n1	8	-2	34*	10	-13	-2	1	-3	1
CCc1ccc(S(=O)(=O)Nc2cc(SCC(=O)O)c(O)c3ccccc23)cc1	14	0	6	-1	-3	-7	/	/	/
COc1cccc(NC(=O)N2CCC(C(=O)Nc3ccc(C)cc3C)CC2)c1	1	2	38*	-12	-1	4	1	-7	-4
CC1(C(=O)Nc2cccc(NS(C)(=O)=O)c2)CCN1CCc1ccccc1 (stereo not given)	-6	4	3	5	2	1	/	/	/
Cc1ccc(-n2ccnc(SCC(=O)NCCc3ccccc3)c2=O)cc1F	1	-7	17*	6	-4	-6	3	-10	-9
SMILES	ARFGAP1 inhibitor	TCR-CD3 inh	LEDGF integ inh	ASAP1 GAP inh	UHRF1 binding	MBD2 DNA inh	IN multimer act	TR-FRET interf	LEDGF integ conf
O=C(NC(=S)N(CCc1ccccc1)CCc1ccccc1)c1ccco1	-1	1	15*	-8	-5	1	-2	8	20*
COC(=O)[C@H](CC(C)C)N1Cc2nnn(Cc3ccccc3)c2-c2cc(F)ccc2S1(=O)=O	/	/	2	/	0	-3	/	/	/
CCOc1ccc(N(CC(=O)NC2CCCC2)S(=O)(=O)c2c(C)[nH]c(=O)[nH]c2=O)cc1	-10	1	51*	1	2	-2	1	-2	-9
Cc1cc(NC(=O)c2ccc3c(c2)C(=O)N(C2CCCCC2)C3=O)no1	7	-1	3	-1	-3	-4	/	/	/
CCOC(=O)c1sc2nc[nH]c(=O)c2c1C	5	3	1	-23	-4	-3	/	/	/
CSC1(SC2=NCCN2)SC2(NCCN2)S1	18	-12	23*	9	5	4	0	2	-1
CCOC(=O)[C@@]12CN(C(=O)OC(C)(C)C)CC=C1N(Cc1ccc(OC)cc1)C(=O)[C@H]2CC(=O)NCc1ccc(C)o1	/	/	-2	/	0	0	/	/	/
